One assay concerns the target T1, Neprilysin (Oryctolagus cuniculus, UniProt P08049).
T1 sequence (P08049 whole entry): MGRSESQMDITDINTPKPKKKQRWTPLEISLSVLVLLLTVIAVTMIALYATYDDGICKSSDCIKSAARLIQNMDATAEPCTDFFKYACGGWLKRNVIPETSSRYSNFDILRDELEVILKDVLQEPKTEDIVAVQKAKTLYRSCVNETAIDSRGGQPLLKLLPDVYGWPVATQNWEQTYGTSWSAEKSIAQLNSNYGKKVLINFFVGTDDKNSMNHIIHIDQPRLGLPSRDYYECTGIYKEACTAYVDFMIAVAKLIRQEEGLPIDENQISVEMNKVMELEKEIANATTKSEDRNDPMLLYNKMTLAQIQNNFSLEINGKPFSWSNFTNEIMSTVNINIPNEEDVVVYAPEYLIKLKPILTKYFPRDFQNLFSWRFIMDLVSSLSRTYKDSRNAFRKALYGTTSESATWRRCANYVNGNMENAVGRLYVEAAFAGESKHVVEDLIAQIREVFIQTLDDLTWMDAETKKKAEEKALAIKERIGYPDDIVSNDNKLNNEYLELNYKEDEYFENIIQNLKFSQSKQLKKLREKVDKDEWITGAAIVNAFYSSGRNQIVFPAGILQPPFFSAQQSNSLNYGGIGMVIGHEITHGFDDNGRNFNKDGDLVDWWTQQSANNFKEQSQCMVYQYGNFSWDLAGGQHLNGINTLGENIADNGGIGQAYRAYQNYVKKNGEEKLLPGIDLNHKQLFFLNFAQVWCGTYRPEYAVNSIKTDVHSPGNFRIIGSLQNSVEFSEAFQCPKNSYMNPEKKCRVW
The assay is described as follows: Inhibition of [3H]Ala2-Leu-enkephalin binding to Neutral endopeptidase (NEP). In a few lines:
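NEP purified to homogeneity from rabbit kidney (single 94 kD band on SDS-PAGE), 1 pmol/100 μL final. Enzyme preincubated 15 min at 25 °C with or without increasing inhibitor in 50 mM Tris-HCl pH 7.0. [3H]D-Ala2-Leu-enkephalin then added at 20 nM final and the reaction stopped after 30 min with HCl. IC50 from log probit analysis of five inhibitor concentrations, mean ± SEM of four independent experiments.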

Assay [1] in a line: Inhibition of [3H]Leu-enkephalin binding to aminopeptidase. Set-up: species or system Sus scrofa. In a few lines: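 Uses commercial purified pig kidney aminopeptidase N without further purification. Enzyme preincubated 15 min at 25 °C with inhibitor in 50 mM Tris-HCl pH 7.0. [3H]Leu-enkephalin then added at 10 nM final (Km 50 μM) and the reaction stopped with HCl. IC50 by log probit analysis of five inhibitor concentrations, mean ± SEM of four independent experiments.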

Assay [2] can be described thus: Inhibition of [3H]Leu-enkephalin binding to Dipeptidyl aminopeptidase (DAP). More on the design: species or system Rattus norvegicus. The procedure, abridged: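 Membrane-bound DAP partially purified from rat brain. […] IC50 by log probit analysis of five inhibitor concentrations, mean ± SEM of four independent experiments.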

SMILES strings stand for the structures. Where only a bound is given, the exact number is not on record here.

Results on 14 compounds are retold here after ChEMBL document CHEMBL1124208, “Retro-inverso concept applied to the complete inhibitors of enkephalin-degrading enzymes” (J Med Chem, 1988).

Usually IC50 stands for the concentration that gives 50% inhibition. High values mean weaker potency in that assay, low ones greater potency in that assay. As for `CC(C(=O)O)C(=O)NC(Cc1ccccc1)C(=O)NO` (stereo in doubt; 8), the concentration for half-maximal inhibition (IC50) at Neprilysin is 0.945 µM; in assay [1], 6.1 µM; in assay [2], 2.7 µM.
For `C[C@H](NC(=O)[C@@H](CC(=O)NO)Cc1ccccc1)C(=O)O` (racemic) [KELATORPHAN], the IC50 worked out at 0.0017 µM on Neprilysin, 0.38 µM in assay [1] and 0.0009 µM in assay [2].
`O=C(O)CC(=O)N[C@H](CC(=O)NO)Cc1ccccc1`: the IC50 at Neprilysin came out at 0.0025 µM; in assay [1], 150 µM; in assay [2] it was 0.45 µM.
For `CC(C(=O)O)C(=O)NC(Cc1ccccc1)C(=O)NO` (stereo in doubt; 9) the same measures were 0.32 µM, ~100 µM and 0.071 µM.
As for `O=C(O)CC(=O)N[C@@H](CC(=O)NO)Cc1ccccc1`, the IC50 is 0.0005 µM at Neprilysin, 2 µM in assay [1] and 0.14 µM in assay [2].
`CN(O)C(=O)C[C@@H](Cc1ccccc1)NC(=O)CC(=O)O`: the IC50 on Neprilysin is 1.73 µM; in assay [1], > 100 µM.
For `O=C(O)CNC(=O)C(CC(=O)NO)Cc1ccccc1` (racemic), the half-inhibitory concentration (IC50) in assay [1] was 2 µM; in assay [2], 0.021 µM.
Consider `O=C(O)CNC(=O)C(Cc1ccccc1)C(=O)NO` (racemic), for which the half-maximal inhibitory concentration (IC50) in assay [1] is 100 µM; in assay [2] it was 35 µM.
`O=C(CC(Cc1ccccc1)C(=O)NC(Cc1ccccc1)C(=O)O)NO` (racemic): the IC50 came out at 0.0025 µM on Neprilysin and 0.13 µM in assay [1].
Take `O=C(O)CC(=O)N[C@@H](Cc1ccccc1)C(=O)NO`: the results for the IC50 (at Neprilysin; in assay [1]; in assay [2]) were 2.5 µM, 400 µM and 2 µM, respectively.
Regarding `CC(C(=O)O)C(=O)NC(CC(=O)NO)Cc1ccccc1` (stereo unspecified), the values for the half-inhibitory concentration (IC50) (at Neprilysin; in assay [1]; in assay [2]) were 0.0016 µM, 8.6 µM and 0.0175 µM, respectively.
As to `O=C(O)CC(=O)N[C@H](Cc1ccccc1)C(=O)NO`, the concentration for half-maximal inhibition (IC50) at Neprilysin is 3.35 µM; in assay [1] it was ~20 µM; in assay [2] it was ~32 µM.
On to `CN(O)C(=O)[C@@H](Cc1ccccc1)NC(=O)CC(=O)O`, for which the half-maximal inhibitory concentration (IC50) on Neprilysin was found to be 6.07 µM.
In the case of `O=C(CC(Cc1ccccc1)NC(=O)C(Cc1ccccc1)C(=O)O)NO` (stereo unspecified), the IC50 at Neprilysin was determined as 0.0037 µM; in assay [1], 6.2 µM; in assay [2], 0.0325 µM.
